From ChEMBL document CHEMBL1149180, “Synthesis and biological evaluation of 2-phenylpyran-4-ones: a new class of orally active cyclooxygenase-2 inhibitors” (J Med Chem, 2004) come the findings set out here.

A short description of series [1]: Half life after 10 mg/kg oral administration in rat. The series is classed as ADME, organism-based. More on the design: dose 10 mg/kg, route oral. Particulars: in vivo. An outline of the steps: (§1)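 Fasted male Wistar rats dosed orally at 10 mg/kg, with blood sampled at several time points. Plasma (100 µL, 200 µL for one compound) was mixed with 20 mM sodium acetate pH 4 and analysed by online solid-phase extraction, isocratic reversed-phase HPLC and UV detection at 270-280 nm. Parameters came from noncompartmental analysis, with three animals per group.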

For series [2], the target named is T1, Prostaglandin G/H synthase 2 (Homo sapiens, UniProt P35354).
T1 sequence (P35354 whole entry): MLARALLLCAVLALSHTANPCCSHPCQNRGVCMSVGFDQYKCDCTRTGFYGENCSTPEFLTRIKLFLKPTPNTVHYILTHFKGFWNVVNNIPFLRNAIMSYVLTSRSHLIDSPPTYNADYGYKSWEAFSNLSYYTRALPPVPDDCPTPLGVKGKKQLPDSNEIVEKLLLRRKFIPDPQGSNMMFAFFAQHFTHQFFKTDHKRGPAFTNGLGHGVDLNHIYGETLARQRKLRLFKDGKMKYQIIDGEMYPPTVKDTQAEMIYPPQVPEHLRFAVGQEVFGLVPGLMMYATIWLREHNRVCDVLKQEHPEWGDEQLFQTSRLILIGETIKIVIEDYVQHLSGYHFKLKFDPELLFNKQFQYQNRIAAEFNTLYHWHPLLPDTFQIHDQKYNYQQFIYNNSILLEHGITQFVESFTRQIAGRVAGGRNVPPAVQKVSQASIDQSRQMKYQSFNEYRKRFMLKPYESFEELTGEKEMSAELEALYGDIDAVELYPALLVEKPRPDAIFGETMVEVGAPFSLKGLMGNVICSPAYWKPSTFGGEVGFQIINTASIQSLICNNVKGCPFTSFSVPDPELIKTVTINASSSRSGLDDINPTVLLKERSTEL
The series can be described thus: Inhibition concentration against cyclooxygenase-2 (COX-2) in human whole blood. The format is tissue-based.

For series [3], the system named is Rattus norvegicus. The series can be described thus: In vivo inhibition of hyperalgesia in rat at 3 mg/kg. The format is functional. A digest of the protocol:
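Atkinson inflammatory hyperalgesia model in male Wistar rats fasted 18 h with free access to water. Percent inhibition was measured at 3 mg/kg, with six to seven animals, reported ± SEM. Groups were compared by ANOVA, with p < 0.05 significant.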

A short description of series [4]: Cmax after 10 mg/kg oral administration in rat. The format is ADME, organism-based. Particulars: in vivo. Also noted: dose 10 mg/kg, route oral. A digest of the protocol:
as §1

A further series is filed under the species Homo sapiens. The series can be described thus: Compound was tested for human plasma protein binding. The series is classed as cell-free. A digest of the protocol: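 Pooled human plasma, 1 mL aliquots, incubated with 2.5 µg/mL compound at 37 °C for 2 h. Ultrafiltration by centrifugation at 2000g for 15 min. Ultrafiltrate diluted 1:1 in acetonitrile/water (50:50) and assayed by isocratic HPLC with MS detection (SIR mode). Protein-free levels quantified against 25 and 250 ng/mL standards in PBS.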

Series [5] has as its system Rattus norvegicus. The series can be described thus: Compound was tested in vivo for adjuvant arthritis in rat. The series is classed as functional.
Series [6] can be described thus: Area under curve after 10 mg/kg oral administration in rat at 0-24 hr. The series is classed as ADME, organism-based. Also noted: time < 24 hr, dose 10 mg/kg, route oral. Particulars: in vivo. An outline of the steps: as §1
The species named for series [7] is Rattus norvegicus. Briefly: Effective dose in the yeast-induced pyresis model in rat. The series is classed as functional. An outline of the steps:
(§2)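 Yeast-induced pyresis in male Wistar rats fasted 18 h with free access to water, with test compounds given orally. […] Groups were compared by ANOVA, with p < 0.05 significant.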

Series [8] deals with Prostaglandin G/H synthase 1 (Homo sapiens, UniProt P23219). The series can be described thus: Inhibition concentration against cyclooxygenase-1 (COX-1) in human whole blood. The series is classed as tissue-based.
The species named for series [9] is Rattus norvegicus. Briefly: Effective dose in the adjuvant induced arthritis model in rat. The series is classed as functional. An outline of the steps:
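Adjuvant-induced arthritis in male Wistar rats fasted 18 h with free access to water. ED50 (mg/kg) was derived from four doses with six to eight animals per group. Groups were compared by ANOVA, with p < 0.05 taken as significant.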

Series [10] concerns Rattus norvegicus. The series can be described thus: Percent inhibition of compound against yeast-induced pyresis model in rat at 10 mg/kg. The series is classed as functional. The conditions noted are these: read-out: Inhibition. An outline of the steps:
as §2

Series [11] deals with Rattus norvegicus. The series can be described thus: Inhibition at 10 mg/kg in the yeast-induced pyresis model in rat.

Chain of Prostaglandin G/H synthase 1 (P23219 whole entry): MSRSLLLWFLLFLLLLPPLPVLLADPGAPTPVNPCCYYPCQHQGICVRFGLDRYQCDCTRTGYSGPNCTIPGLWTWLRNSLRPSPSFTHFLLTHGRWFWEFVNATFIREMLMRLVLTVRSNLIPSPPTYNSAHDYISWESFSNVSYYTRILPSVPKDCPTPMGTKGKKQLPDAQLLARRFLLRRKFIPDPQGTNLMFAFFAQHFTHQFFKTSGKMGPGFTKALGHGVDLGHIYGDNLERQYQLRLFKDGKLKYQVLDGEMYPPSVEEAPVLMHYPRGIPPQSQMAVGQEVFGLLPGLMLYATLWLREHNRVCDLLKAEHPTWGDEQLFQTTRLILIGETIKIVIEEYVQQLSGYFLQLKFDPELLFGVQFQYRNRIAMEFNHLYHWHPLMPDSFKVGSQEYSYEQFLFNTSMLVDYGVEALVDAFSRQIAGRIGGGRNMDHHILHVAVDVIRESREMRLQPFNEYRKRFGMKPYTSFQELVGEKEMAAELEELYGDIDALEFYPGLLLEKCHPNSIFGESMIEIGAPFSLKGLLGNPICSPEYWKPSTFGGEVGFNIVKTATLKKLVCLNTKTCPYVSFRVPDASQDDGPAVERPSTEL

As to `Cc1cc(=O)c(Oc2ccc(F)cc2F)c(-c2ccc(S(C)(=O)=O)cc2)o1`, the half-life – broadly, the time in which the quantity being followed falls by half – in [1] is 4.5 h. Further, the IC50 (as a rule, the concentration at which inhibition is half-maximal) in series [2] was 0.08 µM; in series [8], 22.3 µM. The inhibition in vivo at 3 mg/kg in the series with Rattus norvegicus [3] was 69%. The Cmax – broadly, the maximum level reached in the sampled fluid or tissue – in [4] came to 6800 ng/mL. For the same compound, the Binding in the series filed under Homo sapiens came out at 98.4. The ED50 (in general, the dose that gives a 50% effect, or the effect in half of the subjects) in the series with Rattus norvegicus [5] was 0.015 mg/kg; in the series listed under Rattus norvegicus [7] it was 0.7 mg/kg. Also, the AUC (as a rule, the area under the concentration-time curve, a measure of exposure) at 24 h in series [6] was 90200 ng·h/mL.

`Cc1cc(=O)c(Oc2ccc(Br)cc2F)c(-c2ccc(S(C)(=O)=O)cc2)o1`: the half-life in [1] is 3.6 h. The same compound returned an inhibition in vivo at 3 mg/kg in the series on Rattus norvegicus [3] of 61%. Besides, the Cmax in series [4] was determined as 900 ng/mL. Further, the Binding in the series listed under Homo sapiens stood at 93.9. Moreover, the median effective dose (ED50) with Rattus norvegicus [5] turned out to be 0.008 mg/kg; in the series filed under Rattus norvegicus [7], 3.2 mg/kg. This compound had an AUC at 24 h in series [6] of 10900 ng·h/mL. In [8], this compound registered an IC50 of 22.8 µM.

As for `CS(=O)(=O)c1ccc(C2=C(c3ccccc3)C(=O)OC2)cc1` [ROFECOXIB], the inhibition in vivo at 3 mg/kg in the series with Rattus norvegicus [3] stood at 60%. The 50% effective dose (ED50) amounted to 0.9 mg/kg in the series filed under Rattus norvegicus [7] and 0.3 mg/kg in the series listed under Rattus norvegicus [9].

In [1], `Cc1cc(=O)c(Oc2ccc(Cl)cc2)c(-c2ccc(S(C)(=O)=O)cc2)o1` had a half-life of 2.6 h. Also, the results for the IC50 in series [2] and in series [8] were 0.32 µM and 207 µM, respectively. In addition, the inhibition in vivo at 3 mg/kg in the series with Rattus norvegicus [3] is 51%. For the same compound, the highest level in series [4] (Cmax) was 5400 ng/mL. The same compound registered a Binding in the series listed under Homo sapiens of 98.2. For the same compound, the 50% effective dose (ED50) came to 0.3 mg/kg in the series on Rattus norvegicus [5] and 2.2 mg/kg in the series filed under Rattus norvegicus [7]. The AUC at 24 h in series [6] was 69000 ng·h/mL.

In turn, `Cc1ccc(-c2ncc(Cl)cc2-c2ccc(S(C)(=O)=O)cc2)cn1` [ETORICOXIB] showed an inhibition in vivo at 3 mg/kg in the series on Rattus norvegicus [3] of 35%. In addition, the results for the ED50 in the series filed under Rattus norvegicus [7] and in the series listed under Rattus norvegicus [9] were 1 mg/kg and 0.44 mg/kg, respectively. This compound returned an IC50 in series [8] of 98.8 µM.

For `Cc1cc(=O)c(-c2ccccc2)c(-c2ccc(S(C)(=O)=O)cc2)o1`, the figures for the IC50 in series [2] and in series [8] were 1.84 µM and greater than 100 µM, respectively. In addition, the inhibition in vivo at 10 mg/kg in the series on Rattus norvegicus [10] came out at 0%. Further, the Inhibition % with Rattus norvegicus [11] came to 0%.

Consider `Cc1cc(=O)c(Oc2ccc(Cl)cc2F)c(-c2ccc(S(C)(=O)=O)cc2)o1`, for which the half-life in [1] is 3.3 h. The IC50 turned out to be 0.2 µM in series [2] and 18.8 µM in series [8]. The compound further displayed an inhibition in vivo at 3 mg/kg in the series with Rattus norvegicus [3] of 54%. This compound also gave a Cmax in [4] of 2000 ng/mL. This compound also gave a Binding in the series filed under Homo sapiens of 97.5. For the same compound, the values for the ED50 in the series on Rattus norvegicus [5] and in the series filed under Rattus norvegicus [7] were 0.05 mg/kg and 0.8 mg/kg, respectively. In addition, in series [6], the AUC at 24 h came to 23400 ng·h/mL.
